From ChEMBL document CHEMBL1140174, “A copper(I)-catalyzed 1,2,3-triazole azide-alkyne click compound is a potent inhibitor of a multidrug-resistant HIV-1 protease variant” (J Med Chem, 2008) come the findings set out here.

Activity calls are given as the source filed them. The rule behind the calls is not given here.

Assay [1] addresses Protease (Human immunodeficiency virus 1, UniProt Q9YQ12). As to the kind of experiment: Inhibition of wild type HIV1 protease. The essentials:
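Purified HIV-1 protease (expression and purification described in earlier work) is preincubated with inhibitor in 25mM MES pH 5.6, 200mM NaCl, 5% glycerol, 1mM DTT in a prewarmed plate. Final concentrations: 25nM protease, 30µM fluorogenic anthranilyl substrate H-2992, 0.001–600µM inhibitor. Cleavage is read as fluorescence intensity. IC50 comes from nonlinear regression of initial velocities against inhibitor concentration, and Ki is calculated with the Cheng-Prusoff equation.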

Assay [2] deals with Human immunodeficiency virus 1. As to the kind of experiment: Antiviral activity against wild type HIV1 in human SupT1 cells assessed as viral LTR-driven luciferase activity using TZM-bl cells. The conditions noted are these: Human immunodeficiency virus 1, SUP-T1. The assay is classed as functional, organism-based. The essentials: (§1)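 SupT1 cells infected at MOI 0.001–0.005 and cultured with inhibitor at 1–4000 nM. On day 5–6, cell-free supernatant transferred to 10^4 TZM-bl cells carrying an HIV-1 LTR-driven luciferase reporter. Luciferase read by luminescence after 48 h. EC50 from nonlinear regression.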

Assay [3] deals with Human immunodeficiency virus 1. As to the kind of experiment: Antiviral activity against multidrug-resistant HIV1 with protease V82A, M46I, F53L, V77I, L24I, L63P mutation in human SupT1 cells assessed as viral LTR-driven luciferase activity using TZM-bl cells. In kind it is functional, organism-based. Conditions: Human immunodeficiency virus 1, SUP-T1. The essentials:
as §1

A short description of assay [4]: Inhibition of multidrug-resistant HIV1 protease with V82A, M46I, F53L, V77I, L24I, L63P mutation. The arrangement: species or system Human immunodeficiency virus 1. The essentials:
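Fluorogenic cleavage assay with purified protease in 25mM MES pH 5.6, 200mM NaCl, 5% glycerol, 1mM DTT. Final concentrations 25nM enzyme, 30μM anthranilyl substrate H-2992, inhibitor 0.001–600μM. Reaction started by adding substrate in a prewarmed plate, read by fluorescence. IC50 by nonlinear regression of initial velocities; Ki from Cheng-Prusoff.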

Assay [5] deals with Human immunodeficiency virus 1. The assay can be described thus: Antiviral activity against wild type HIV1 in human SupT1 cells assessed as inhibition of viral replication measured at 6 days postinfection by p24 ELISA assay. In kind it is functional, organism-based. The conditions noted are these: Human immunodeficiency virus 1, SUP-T1, 144 h. The essentials: (§2)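 SupT1 cells (RPMI 1640, 10% FCS, 2mM L-glutamine, penicillin/streptomycin) infected with 10–100ng/mL p24 of virus at 37°C, washed, then cultured ± inhibitor at 1–4000 nM. Supernatant sampled every second day with media and inhibitor replenished. p24 measured by ELISA at 6 days post-infection, expressed as percentage of untreated cells; EC50 by nonlinear regression.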
(An ELISA detects its analyte on a solid surface through an enzyme-linked reagent.)

Assay [6] concerns Human immunodeficiency virus 1. As to the kind of experiment: Antiviral activity against wild type HIV1 in human SubT1 cells assessed as inhibition of viral replication at 250 nM measured at 6 days postinfection by p24 ELISA assay. The assay is classed as functional, organism-based. The essentials: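 SupT1 cells (RPMI 1640, 10% fetal calf serum) were infected with wild-type HIV-1 (10–100ng/mL p24) at 37°C, washed, then cultured with inhibitor at 1–4000 nM. Every second day supernatant was sampled and medium plus inhibitor replaced. p24 was measured by ELISA 6 days post-infection and expressed as a percentage of untreated cells (relative p24).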

For assay [7], the system named is Human immunodeficiency virus 1. The assay can be described thus: Antiviral activity against multidrug-resistant HIV1 with protease V82A, M46I, […], V77I, L24I, L63P mutation in human SubT1 cells assessed as inhibition of viral replication at 250 nM measured at 6 days postinfection by p24 ELISA assay relative to control. In kind it is functional. The essentials:
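SupT1 cells (RPMI 1640, 10% fetal calf serum, 2mM L-glutamine, penicillin/streptomycin) infected with 10–100ng/mL p24 of SupT1-grown virus at 37°C, washed, then resuspended in medium with or without inhibitor (1–4000 nM range). Supernatant sampled every second day with medium and inhibitor replenished. p24 quantified by ELISA 6 days post infection, expressed as percentage of untreated cells.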

Assay [8] concerns Human immunodeficiency virus 1. The assay can be described thus: Antiviral activity against multidrug-resistant HIV1 with protease V82A, M46I, F53L, V77I, L24I, L63P mutation in human SupT1 cells assessed as inhibition of viral replication measured at 6 days postinfection by p24 ELISA assay. The assay is classed as functional, organism-based. Conditions: Human immunodeficiency virus 1, SUP-T1, 144 h. The essentials:
as §2

Chain of Protease (Q9YQ12 whole entry): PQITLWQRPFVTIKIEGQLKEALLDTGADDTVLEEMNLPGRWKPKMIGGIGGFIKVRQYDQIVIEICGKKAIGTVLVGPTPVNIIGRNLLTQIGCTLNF

As to `COc1ccc(S(=O)(=O)N(CC(C)C)C[C@@H](O)[C@H](Cc2ccccc2)n2cc(COC(=O)N[C@H]3c4ccccc4C[C@H]3O)nn2)cc1`, the results for the concentration for half-maximal inhibition (IC50) in assay [1] and in assay [4] were 6 nM and 15.7 nM, respectively. In addition, the Ki in assay [1] stood at 2.7 nM; in assay [4], 7.1 nM. The EC50 was determined as 86 nM in assay [2], 260 nM in assay [3], 30 nM in assay [5] and 55 nM in assay [8]. Moreover, the result in assay [6] was Active. Besides, the “fold change (FC)” value in assay [7] is on record as 20.

For the molecule `CC(C)[C@H](NC(=O)[C@H](C)NC(=O)OCc1ccccc1)C(=O)N[C@@H](Cc1ccccc1)[C@@H](O)[C@H](O)[C@H](Cc1ccccc1)NC(=O)[C@@H](NC(=O)[C@H](C)NC(=O)OCc1ccccc1)C(C)C`, the EC50 stood at 92 nM in assay [2] and 46 nM in assay [5].

As a reminder, the IC50 is the concentration that gives 50% inhibition. By Ki is commonly meant the dissociation constant of the complex between target and ligand, obtained from inhibition or displacement. Low values mean higher affinity, high ones lower affinity. Usually EC50 stands for the concentration giving half of the maximal effect.
